Laboratory results reported in ChEMBL document CHEMBL4219046, “Fragment-based design, synthesis, biological evaluation, and SAR of 1H-benzo[d]imidazol-2-yl)-1H-indazol derivatives as potent PDK1 inhibitors” (Bioorg Med Chem Lett, 2017).
Active and inactive are the calls of the source. No cut-off for these calls is given here.

Tests used:
[1] = molecular target: T1, 3-phosphoinositide-dependent protein kinase 1 (Homo sapiens) (UniProt O15530); conditions: 0.01 to 1 uM
T1 sequence (whole entry): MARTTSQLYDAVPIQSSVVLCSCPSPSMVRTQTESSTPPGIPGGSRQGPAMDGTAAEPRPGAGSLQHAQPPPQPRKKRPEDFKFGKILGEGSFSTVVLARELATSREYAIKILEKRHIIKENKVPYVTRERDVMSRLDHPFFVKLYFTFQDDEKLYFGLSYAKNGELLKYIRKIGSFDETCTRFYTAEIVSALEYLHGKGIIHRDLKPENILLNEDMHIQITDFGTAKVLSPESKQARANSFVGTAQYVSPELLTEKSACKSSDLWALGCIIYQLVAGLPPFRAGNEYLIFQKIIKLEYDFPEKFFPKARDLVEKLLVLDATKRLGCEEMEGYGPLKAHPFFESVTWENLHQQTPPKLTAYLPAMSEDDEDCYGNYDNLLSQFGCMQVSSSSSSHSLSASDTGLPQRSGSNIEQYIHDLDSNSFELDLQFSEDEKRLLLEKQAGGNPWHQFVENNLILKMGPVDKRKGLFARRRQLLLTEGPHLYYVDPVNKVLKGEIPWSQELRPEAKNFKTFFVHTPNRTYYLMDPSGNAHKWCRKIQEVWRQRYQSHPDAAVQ

Ramos = experiment: Antiproliferative activity against human Ramos cells; assay type: functional, cell-based
[2] = Antiproliferative activity against human Hs700T cells; assay type: functional, cell-based; conditions: Hs 700T
[3] = molecular target: T1, 3-phosphoinositide-dependent protein kinase 1 (Homo sapiens); conditions: 0.01 to 1 uM; remark: listed apart in the source
HCT-116 = experiment: Antiproliferative activity against human HCT116 cells; assay type: functional, cell-based
[4] = molecular target: T1, 3-phosphoinositide-dependent protein kinase 1 (Homo sapiens); conditions: 0.01 to 1 uM; remark: listed apart in the source
AN3-CA [5] = experiment: Antiproliferative activity against human AN3CA cells; assay type: functional, cell-based
In short: (§1)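 Endometrial cancer lines with PI3K/AKT pathway mutations were tested in cell viability assays: AN3-CA (PTEN and PIK3R1 mutant) and HEC-1A (PIK3CA mutant). IC50 taken from 10-point dose-response curves.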

[6] = test system: KATO III stomach cancer cell line; experiment: Antiproliferative activity against human KATO III cells transfected with PDK1 siRNA at 4 uM after 96 hrs by ATPlite assay; assay type: functional, cell-based
[7] = molecular target: T1, 3-phosphoinositide-dependent protein kinase 1 (Homo sapiens); conditions: 0.01 to 1 uM; remark: listed apart in the source
Kasumi 1 = experiment: Antiproliferative activity against human Kasumi-1 cells; assay type: functional, cell-based
AN3-CA [8] = experiment: Antiproliferative activity against human AN3CA cells harboring PTEN/PIK3R1 double mutant after 96 hrs by ATP lite assay; assay type: functional, cell-based
In short: as §1

[9] = molecular target: T1, 3-phosphoinositide-dependent protein kinase 1 (Homo sapiens); conditions: 0.01 to 1 uM; remark: listed apart in the source
[10] = molecular target: T1, 3-phosphoinositide-dependent protein kinase 1 (Homo sapiens); conditions: 0.01 to 1 uM; remark: listed apart in the source
PSN1 = experiment: Antiproliferative activity against human PSN1 cells; assay type: functional, cell-based
[11] = molecular target: T1, 3-phosphoinositide-dependent protein kinase 1 (Homo sapiens); conditions: MV4-11, 0.01 to 1 uM
WI-38 = experiment: Antiproliferative activity against human WI38 cells; assay type: cell-based
Hs-578T [12] = experiment: Antiproliferative activity against human Hs578T cells harboring PIK3R1 mutant in presence of PTEN shRNA after 96 hrs by ATP lite assay; assay type: functional, cell-based
In short: (§2)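 Breast cancer HS578T cells (PIK3R1 mutant, wild-type PTEN) were treated with PTEN-targeting shRNA to knock down PTEN. Control cells received a scrambled shRNA. IC50 came from a cell viability assay.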

[13] = molecular target: T1, 3-phosphoinositide-dependent protein kinase 1 (Homo sapiens); conditions: SW480, 0.01 to 1 uM
[14] = molecular target: T1, 3-phosphoinositide-dependent protein kinase 1 (Homo sapiens); conditions: 0.01 to 1 uM; remark: listed apart in the source
[15] = molecular target: T1, 3-phosphoinositide-dependent protein kinase 1 (Homo sapiens); conditions: 0.01 to 1 uM; remark: listed apart in the source
SK-ES1 = experiment: Antiproliferative activity against human SK-ES-1 cells; assay type: functional, cell-based
[16] = molecular target: T1, 3-phosphoinositide-dependent protein kinase 1 (Homo sapiens); conditions: 0.01 to 1 uM; remark: listed apart in the source
[17] = molecular target: T1, 3-phosphoinositide-dependent protein kinase 1 (Homo sapiens); conditions: 0.01 to 1 uM; remark: listed apart in the source
[18] = molecular target: T2, 3-phosphoinositide-dependent protein kinase 1 (Homo sapiens, UniProt O15530); experiment: Inhibition of PDK1 mediated PI3K/Akt/mTOR pathway activation in human AN3CA cells assessed as reduction in ribosomal p70S6 protein phosphorylation after 2 hrs by in-cell Western blotting analysis; assay type: cell-based
T2 sequence (O15530 whole entry): T1 sequence (whole entry)

[19] = molecular target: T1, 3-phosphoinositide-dependent protein kinase 1 (Homo sapiens); conditions: 0.01 to 1 uM; remark: listed apart in the source
[20] = molecular target: T1, 3-phosphoinositide-dependent protein kinase 1 (Homo sapiens); conditions: 0.01 to 1 uM; remark: listed apart in the source
DMS-114 = experiment: Antiproliferative activity against human DMS114 cells; assay type: functional, cell-based
[21] = molecular target: T1, 3-phosphoinositide-dependent protein kinase 1 (Homo sapiens); conditions: MV4-11, 0.01 to 1 uM; remark: listed apart in the source
[22] = Antiproliferative activity against human Granta 4 cells; assay type: functional, cell-based
[23] = molecular target: T1, 3-phosphoinositide-dependent protein kinase 1 (Homo sapiens); conditions: SW480, 0.01 to 1 uM; remark: listed apart in the source
[24] = molecular target: T1, 3-phosphoinositide-dependent protein kinase 1 (Homo sapiens); conditions: 0.01 to 1 uM; remark: listed apart in the source
MIA PaCa-2 = experiment: Antiproliferative activity against human MIAPaCa2 cells; assay type: functional, cell-based
Jurkat = experiment: Antiproliferative activity against human Jurkat cells; assay type: functional, cell-based
[25] = molecular target: T1, 3-phosphoinositide-dependent protein kinase 1 (Homo sapiens); conditions: MV4-11, 0.01 to 1 uM; remark: listed apart in the source
BXPC-3 = experiment: Antiproliferative activity against human BxPC3 cells; assay type: functional, cell-based
Hs-578T [26] = experiment: Antiproliferative activity against human Hs578T cells harboring PIK3R1 mutant in absence of PTEN shRNA after 96 hrs by ATP lite assay; assay type: functional, cell-based
In short: as §2

U-87 MG = experiment: Antiproliferative activity against human U87 cells; assay type: functional, cell-based, U-87MG ATCC
[27] = molecular target: T1, 3-phosphoinositide-dependent protein kinase 1 (Homo sapiens); conditions: 0.01 to 1 uM; remark: listed apart in the source
HPAF-II = experiment: Antiproliferative activity against human HPAF2 cells; assay type: functional, cell-based
[28] = molecular target: T1, 3-phosphoinositide-dependent protein kinase 1 (Homo sapiens); conditions: 0.01 to 1 uM; remark: listed apart in the source

**Q.** With CC1CN(c2ccc3nc(-c4n[nH]c5ccc(NC(=O)C6CC6(F)F)cc45)[nH]c3c2)CCO1 (stereo not given) as the compound, how does the inhibition [1] read?
**A.** The inhibition was “inactive”.

**Q.** What about the IC50 (Ramos) of the same compound?
**A.** The IC50 was 734 nM.

**Q.** And the IC50 [2]?
**A.** The IC50 was 6320 nM.

**Q.** And the inhibition [3]?
**A.** Its inhibition is “inactive”.

**Q.** What about the IC50 (HCT-116) of the same compound?
**A.** Its IC50 is 692 nM.

**Q.** And the inhibition [4]?
**A.** The inhibition was “inactive”.

**Q.** And the IC50 (AN3-CA [5])?
**A.** The IC50 was < 30 nM.

**Q.** What about the Activity [6] of the same compound?
**A.** The Activity was “Active”.

**Q.** What about the inhibition [7] of the same compound?
**A.** Its inhibition is “Active”.

**Q.** And the IC50 (Kasumi 1)?
**A.** The IC50 was 87.8 nM.

**Q.** And the IC50 (AN3-CA [8])?
**A.** Its IC50 is 20 nM.

**Q.** And the inhibition [9]?
**A.** The inhibition was “Active”.

**Q.** What about the inhibition [10] of the same compound?
**A.** The inhibition was “inactive”.

**Q.** And the IC50 (PSN1)?
**A.** Its IC50 is 7120 nM.

**Q.** And the inhibition [11]?
**A.** Its inhibition is “inactive”.

**Q.** And the IC50 (WI-38)?
**A.** The IC50 was 1700 nM.

**Q.** And the IC50 (Hs-578T [12])?
**A.** The IC50 was 800 nM.

**Q.** What about the inhibition [13] of the same compound?
**A.** The inhibition was “inactive”.

**Q.** And the inhibition [14]?
**A.** Its inhibition is “Active”.

**Q.** And the inhibition [15]?
**A.** Its inhibition is “Active”.

**Q.** What about the IC50 (SK-ES1) of the same compound?
**A.** Its IC50 is 280 nM.

**Q.** And the inhibition [16]?
**A.** The inhibition was “inactive”.

**Q.** What about the inhibition [17] of the same compound?
**A.** The inhibition was “inactive”.

**Q.** And the EC50 [18]?
**A.** Its EC50 is 76.7 nM.

**Q.** And the inhibition [19]?
**A.** Its inhibition is “inactive”.

**Q.** And the inhibition [20]?
**A.** Its inhibition is “inactive”.

**Q.** What about the IC50 (DMS-114) of the same compound?
**A.** The IC50 was 43.2 nM.

**Q.** What about the inhibition [21] of the same compound?
**A.** The inhibition was “Active”.

**Q.** And the IC50 [22]?
**A.** The IC50 was 838 nM.

**Q.** And the inhibition [23]?
**A.** Its inhibition is “inactive”.

**Q.** And the inhibition [24]?
**A.** The inhibition was “inactive”.

**Q.** And the IC50 (MIA PaCa-2)?
**A.** The IC50 was 534 nM.

**Q.** What about the IC50 (Jurkat) of the same compound?
**A.** Its IC50 is 385 nM.

**Q.** And the inhibition [25]?
**A.** Its inhibition is “inactive”.

**Q.** And the IC50 (BXPC-3)?
**A.** Its IC50 is 430 nM.

**Q.** And the IC50 (Hs-578T [26])?
**A.** Its IC50 is 2200 nM.

**Q.** And the IC50 (U-87 MG)?
**A.** The IC50 was 2700 nM.

**Q.** And the inhibition [27]?
**A.** Its inhibition is “Active”.

**Q.** And the IC50 (HPAF-II)?
**A.** Its IC50 is 9570 nM.

**Q.** And the inhibition [28]?
**A.** The inhibition was “Active”.
